ChEMBL document CHEMBL4689842, “EUbOPEN Chemogenomics Library wave 1” (2021)

System: Fibroblast
Test: Multiplex assay against human fibroblast
Assay type: toxicity, cell-based
Method in brief: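 Cells were classed with CellPathfinder machine-learning gating, first as Hoechst high-intensity objects or normal cells, then (normal cells) as healthy, pyknosed or fragmented nuclei, and finally (pyknosed cells) as mitotic or apoptotic. Staining of live cells at seeding used Hoechst33342, BioTracker Green Microtubule Cytoskeleton Dye, MitoTracker Red and Annexin V Alexa Fluor 680, with imaging on a CQ1 microscope at 37°C and 5% CO2 after compound addition. Tubulin, mitochondrial-mass and membrane-permeability phenotypes are per cents of healthy-nucleus cells.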

[1] = 12 h, 1 µM, compound concentration 1 uM, replicate 1
[2] = 12 h, 1 µM, compound concentration 1 uM, replicate 2
[3] = 12 h, 10 µM, compound concentration 10 uM, replicate 1
[4] = 12 h, 10 µM, compound concentration 10 uM, replicate 2
[5] = 24 h, 1 µM, compound concentration 1 uM, replicate 1
[6] = 24 h, 1 µM, compound concentration 1 uM, replicate 2
[7] = 24 h, 10 µM, compound concentration 10 uM, replicate 1
[8] = 24 h, 10 µM, compound concentration 10 uM, replicate 2
[9] = 48 h, 1 µM, compound concentration 1 uM, replicate 1
[10] = 48 h, 1 µM, compound concentration 1 uM, replicate 2
[11] = 48 h, 10 µM, compound concentration 10 uM, replicate 1
[12] = 48 h, 10 µM, compound concentration 10 uM, replicate 2

C=C1/C(=C\C=C2/CCC[C@]3(C)[C@@H]([C@H](C)/C=C/[C@H](C)C(C)C)CC[C@@H]23)C[C@@H](O)C[C@@H]1O [DOXERCALCIFEROL]
Population Apoptotic (%) [1]: 63% | Population Fragmented Nuclei (%) [1]: 23% | Population Healthy Nuclei (%) [1]: 33% | Population Hoechst High Intensity Objects (%) [1]: 10% | Population Membrane Permeable-Phenotype (%) [1]: 10% | Population Mitochondria Different-Phenotype (%) [1]: 0% | Population Mitotic Cells (%) [1]: 36% | Population Normal (%) [1]: 89% | Population Pyknosed Nuclei (%) [1]: 42% | Population Tubulin-Different-Phenotype (%) [1]: 14% | Total Cell Count [1]: 94 | Population Apoptotic (%) [2]: 40% | Population Fragmented Nuclei (%) [2]: 1% | Population Healthy Nuclei (%) [2]: 90% | Population Hoechst High Intensity Objects (%) [2]: 1% | Population Membrane Permeable-Phenotype (%) [2]: 5% | Population Mitochondria Different-Phenotype (%) [2]: 14% | Population Mitotic Cells (%) [2]: 60% | Population Normal (%) [2]: 98% | Population Pyknosed Nuclei (%) [2]: 8% | Population Tubulin-Different-Phenotype (%) [2]: 9% | Total Cell Count [2]: 111 | Population Apoptotic (%) [3]: 30% | Population Fragmented Nuclei (%) [3]: 72% | Population Healthy Nuclei (%) [3]: 21% | Population Hoechst High Intensity Objects (%) [3]: 11% | Population Membrane Permeable-Phenotype (%) [3]: 4% | Population Mitochondria Different-Phenotype (%) [3]: 15% | Population Mitotic Cells (%) [3]: 69% | Population Normal (%) [3]: 88% | Population Pyknosed Nuclei (%) [3]: 5% | Population Tubulin-Different-Phenotype (%) [3]: 28% | Total Cell Count [3]: 247 | Population Apoptotic (%) [4]: 0% | Population Fragmented Nuclei (%) [4]: 27% | Population Healthy Nuclei (%) [4]: 67% | Population Hoechst High Intensity Objects (%) [4]: 6% | Population Membrane Permeable-Phenotype (%) [4]: 2% | Population Mitochondria Different-Phenotype (%) [4]: 21% | Population Mitotic Cells (%) [4]: 100% | Population Normal (%) [4]: 93% | Population Tubulin-Different-Phenotype (%) [4]: 13% | Total Cell Count [4]: 61 | Population Apoptotic (%) [5]: 38% | Population Fragmented Nuclei (%) [5]: 18% | Population Healthy Nuclei (%) [5]: 48% | Population Hoechst High Intensity Objects (%) [5]: 10% | Population Membrane Permeable-Phenotype (%) [5]: 22% | Population Mitochondria Different-Phenotype (%) [5]: 2% | Population Mitotic Cells (%) [5]: 61% | Population Normal (%) [5]: 89% | Population Pyknosed Nuclei (%) [5]: 34% | Population Tubulin-Different-Phenotype (%) [5]: 27% | Total Cell Count [5]: 112 | Population Apoptotic (%) [6]: 42% | Population Fragmented Nuclei (%) [6]: 5% | Population Healthy Nuclei (%) [6]: 86% | Population Hoechst High Intensity Objects (%) [6]: 4% | Population Membrane Permeable-Phenotype (%) [6]: 4% | Population Mitochondria Different-Phenotype (%) [6]: 7% | Population Mitotic Cells (%) [6]: 57% | Population Normal (%) [6]: 95% | Population Pyknosed Nuclei (%) [6]: 8% | Population Tubulin-Different-Phenotype (%) [6]: 14% | Total Cell Count [6]: 157 | Population Apoptotic (%) [7]: 69% | Population Fragmented Nuclei (%) [7]: 55% | Population Healthy Nuclei (%) [7]: 36% | Population Hoechst High Intensity Objects (%) [7]: 9% | Population Membrane Permeable-Phenotype (%) [7]: 12% | Population Mitochondria Different-Phenotype (%) [7]: 6% | Population Mitotic Cells (%) [7]: 30% | Population Normal (%) [7]: 90% | Population Pyknosed Nuclei (%) [7]: 8% | Population Tubulin-Different-Phenotype (%) [7]: 9% | Total Cell Count [7]: 304 | Population Apoptotic (%) [8]: 33% | Population Fragmented Nuclei (%) [8]: 25% | Population Healthy Nuclei (%) [8]: 70% | Population Hoechst High Intensity Objects (%) [8]: 3% | Population Membrane Permeable-Phenotype (%) [8]: 1% | Population Mitochondria Different-Phenotype (%) [8]: 16% | Population Mitotic Cells (%) [8]: 66% | Population Normal (%) [8]: 96% | Population Pyknosed Nuclei (%) [8]: 4% | Population Tubulin-Different-Phenotype (%) [8]: 13% | Total Cell Count [8]: 83 | Population Apoptotic (%) [9]: 66% | Population Fragmented Nuclei (%) [9]: 22% | Population Healthy Nuclei (%) [9]: 58% | Population Hoechst High Intensity Objects (%) [9]: 18% | Population Membrane Permeable-Phenotype (%) [9]: 21% | Population Mitochondria Different-Phenotype (%) [9]: 3% | Population Mitotic Cells (%) [9]: 33% | Population Normal (%) [9]: 81% | Population Pyknosed Nuclei (%) [9]: 18% | Population Tubulin-Different-Phenotype (%) [9]: 35% | Total Cell Count [9]: 118 | Population Apoptotic (%) [10]: 0% | Population Fragmented Nuclei (%) [10]: 27% | Population Healthy Nuclei (%) [10]: 72% | Population Hoechst High Intensity Objects (%) [10]: 42% | Population Membrane Permeable-Phenotype (%) [10]: 17% | Population Mitochondria Different-Phenotype (%) [10]: 2% | Population Mitotic Cells (%) [10]: 0% | Population Normal (%) [10]: 57% | Population Pyknosed Nuclei (%) [10]: 0% | Population Tubulin-Different-Phenotype (%) [10]: 37% | Total Cell Count [10]: 165 | Population Apoptotic (%) [11]: 86% | Population Fragmented Nuclei (%) [11]: 33% | Population Healthy Nuclei (%) [11]: 46% | Population Hoechst High Intensity Objects (%) [11]: 12% | Population Membrane Permeable-Phenotype (%) [11]: 23% | Population Mitochondria Different-Phenotype (%) [11]: 0% | Population Mitotic Cells (%) [11]: 13% | Population Normal (%) [11]: 87% | Population Pyknosed Nuclei (%) [11]: 19% | Population Tubulin-Different-Phenotype (%) [11]: 2% | Total Cell Count [11]: 351 | Population Apoptotic (%) [12]: 100% | Population Fragmented Nuclei (%) [12]: 39% | Population Healthy Nuclei (%) [12]: 59% | Population Hoechst High Intensity Objects (%) [12]: 14% | Population Mitochondria Different-Phenotype (%) [12]: 1% | Population Mitotic Cells (%) [12]: 0% | Population Normal (%) [12]: 85% | Population Pyknosed Nuclei (%) [12]: 1% | Population Tubulin-Different-Phenotype (%) [12]: 49% | Total Cell Count [12]: 128
